According to ChEMBL document CHEMBL1123927, “Leukotriene receptor antagonists. 2. The [[(tetrazol-5-ylaryl)oxy]methyl]acetophenone derivatives” (J Med Chem, 1987):
Calls of active or inactive are those of the source. The calls are words filed in the database; no cut-off is given here.

species: Cavia porcellus; experiment: Antagonist activity was evaluated against LTD4-induced contraction in guinea pig ileum; assay type: functional; settings: read-out: pA2 (converted)
Procedure, shortened: (§1)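 Isolated guinea pig ileum contracted with a submaximal concentration of LTD4. Two, three or four antagonist concentrations were tested on a single ileum. […] Alternatively, pKB was taken as -log of the antagonist concentration producing a twofold rightward shift of the LTD4 concentration-response curve.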

| Compound | Kb [nM] |
| --- | --- |
| CCCc1c(OCCCCc2nnn[nH]2)ccc(C(C)=O)c1O [TOMELUKAST] | 63.1 |

species: Cavia porcellus; experiment: Inhibition of LTD4-induced contraction in guinea pig ileum. Not active at highest concentration tested, 1 x 10 E-5 M; assay type: functional; settings: not given; procedure, shortened: as §1

| Compound | -Log IC50 |
| --- | --- |
| CCCc1c(COc2ccc(-c3nn[nH]n3)cc2)ccc(C(=O)c2ccccc2)c1O | inactive |
| CCCc1c(COc2ccc(Cc3nnnn3C)cc2)ccc(C(C)=O)c1O | inactive |

target: Cysteinyl leukotriene receptor (Cavia porcellus); experiment: Inhibition of LTD4-induced contraction in guinea pig ileum; settings: not given

| Compound | -Log IC50 |
| --- | --- |
| CCCc1c(COCCOc2ccc(-c3nn[nH]n3)cc2)ccc(C(C)=O)c1O | 7.3 |
| CCCc1c(COc2ccccc2Cc2nnn[nH]2)ccc(C(C)=O)c1O | 6.2 |
| CCCc1c(COc2ccc(Cc3nnn[nH]3)cc2)ccc(C(=O)CC)c1O | 7 |
| CCCc1c(COc2ccc(OCc3nn[nH]n3)cc2)ccc(C(C)=O)c1O | 7.8 |
| CCCc1c(CSCc2ccc(-c3nn[nH]n3)cc2)ccc(C(C)=O)c1O | 6.5 |
| CCCc1c(COc2ccc(Cc3nnn(C)n3)cc2)ccc(C(C)=O)c1O | 6.2 |
| CCCc1c(CSc2ccc(-c3nn[nH]n3)cc2)ccc(C(C)=O)c1O | 7.7 |
| CC(=O)c1ccc(COc2ccc(-c3nn[nH]n3)cc2)c(C)c1O | 7 |
| CCCc1c(COCCOc2ccc(Cc3nnn[nH]3)cc2)ccc(C(C)=O)c1O | 7 |
| CCCc1c(CNc2ccc(Cc3nnn[nH]3)cc2)ccc(C(C)=O)c1O | 7.5 |
| CCc1c(COc2ccc(Cc3nnn[nH]3)cc2)ccc(C(C)=O)c1O | 7.9 |
| CCCc1c(COc2cccc(OCc3nn[nH]n3)c2)ccc(C(C)=O)c1O | 8 |
| CCCc1c(COc2cccc(Cc3nnn[nH]3)c2)ccc(C(C)=O)c1O | 7 |
| CCc1c(COc2ccc(-c3nn[nH]n3)cc2)ccc(C(C)=O)c1O | 7.9 |
| CCCc1c(COc2ccc(Cc3nnn[nH]3)cc2)ccc(C(C)=O)c1OC | 6.3 |
| CCCc1c(COc2ccc(-c3nn[nH]n3)cc2)ccc(C(C)=O)c1O | 8 |
| CCCc1c(COc2ccc(CCCc3nnn[nH]3)cc2)ccc(C(C)=O)c1O | 7.3 |
| CCCCc1c(COc2ccc(Cc3nnn[nH]3)cc2)ccc(C(C)=O)c1O | 7.8 |
| CCCc1c(COc2ccc(CCc3nnn[nH]3)cc2)ccc(C(C)=O)c1O | 8.1 |
| CCCc1c(COc2ccc(C(C)c3nnn[nH]3)cc2)ccc(C(C)=O)c1O (stereo unspecified) | 7.9 |
| CCCCc1c(COc2ccc(-c3nn[nH]n3)cc2)ccc(C(C)=O)c1O | 7.9 |
| CCCc1c(OCc2ccc(-c3nn[nH]n3)cc2)ccc(C(C)=O)c1O | 7 |
| CCCc1c(COc2ccc(/C=C/c3nn[nH]n3)cc2)ccc(C(C)=O)c1O | 7.4 |
| CCCc1c(COc2ccc(Cc3nnn[nH]3)cc2)ccc(C(C)=O)c1O [LY-163443] | 8 |
| CC(=O)c1ccc(COc2ccc(Cc3nnn[nH]3)cc2)c(CC(C)C)c1O | 7.7 |
| CCCc1c(COc2ccc(-c3nn[nH]n3)cc2)ccc(C=O)c1O | 6.4 |
| CCCc1c(COc2ccc(Cc3nnn[nH]3)cc2)ccc(/C(C)=N\O)c1O | 5.8 |

species: Cavia porcellus; experiment: Inhibition of LTD4-induced contraction in guinea pig ileum. Not active at highest concentration tested, 3 x 10 E-6 M; assay type: functional; settings: not given; procedure, shortened: as §1

| Compound | -Log IC50 |
| --- | --- |
| CC(=O)c1ccc(COc2ccc(Cc3nnn[nH]3)cc2)cc1O | inactive |
